Source: ChEMBL document CHEMBL1806370, “Development of novel naphthalimide derivatives and their evaluation as potential melanoma therapeutics” (Eur J Med Chem, 2011)

Tests used:
UACC-903 [1] = assay: Induction of apoptosis in human UACC-903 cells assessed as late apoptotic cells at 5 uM after 24 hrs using annexin-V-PE/7-AAD double staining by flow cytometry; type: functional
Procedure, shortened: (§1)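 UACC 903 cells were exposed 24 h at 37 °C to 1, 5 or 25 µM, with DMSO as control. Cells were harvested, washed twice in cold PBS and resuspended at 1×10^6 cells/mL in binding buffer. They were stained with 7-AAD plus PE Annexin V for 20 min at room temperature in the dark and run by flow cytometry within 1 h. Gating: double-negative live, 7-AAD+ dead, Annexin V+/7-AAD− early apoptotic. Three separate experiments.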

UACC-903 [2] = assay: Induction of apoptosis in human UACC-903 cells assessed as non-viable cells at 1 uM after 24 hrs using annexin-V-PE/7-AAD double staining by flow cytometry; type: functional; procedure, shortened: as §1
UACC-903 [3] = assay: Induction of apoptosis in human UACC-903 cells assessed as late apoptotic cells at 25 uM after 24 hrs using annexin-V-PE/7-AAD double staining by flow cytometry; type: functional; procedure, shortened: as §1
UACC-903 [4] = assay: Antitumor activity against human UACC-903 cells xenografted in athymic Harlan Sprague-Dawley nude mouse assessed as reduction in tumor growth at 8.5 to 10 mg/kg, ip administered thrice per week for 24 days measured after 21 days; type: functional; details: dose mg/kg 8.5-10; route intraperitoneal
Procedure, shortened: (§2)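 Female athymic nude mice, 4–6 weeks old, received 5×10^6 UACC 903 cells s.c. in DMEM/10% FBS above both rib cages. After six days they were randomized at 5 mice/group, 2 tumors/mouse. Dosing was i.p. Mon/Wed/Fri, with one arm dosed daily; controls got DMSO vehicle. Tumor dimensions (calipers, mm³) and body weight were recorded three times weekly.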

Mus musculus [5] = assay: Systemic toxicity in Swiss Webster mouse assessed as mortality at 15 mg/kg, ip administered every day for 28 days; type: organism-based; set-up: dose 15 mg/kg, route intraperitoneal; details: in vivo, 672 h
Procedure, shortened: (§3)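 Swiss Webster mice, n = 4 per group, dosed i.p. once daily for 28 days at 5, 7.5, 10 or 15 mg/kg body weight. Body weight recorded twice per week; deaths noted over the dosing period.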

UACC-903 [6] = assay: Cytotoxicity against human UACC-903 cells after 24 hrs by MTS assay; type: functional, cell-based; details: UACC-903, 24 h
Procedure, shortened: (§4)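 Cells in DMEM with 10% FBS at 37 °C and 5% CO2 were plated at 5×10^3 per well and grown 24 h. They were then exposed 24 or 72 h to 0.5, 1, 5, 10, 25 and 50 µM, with final DMSO 0.5% and DMSO controls. MTS/PMS was added for 4 h at 37 °C. A492 was read with the medium blank subtracted and expressed as % of control. IC50 was taken from three independent experiments (mean ± S.E.).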

[7] = Cytotoxicity against human 1205 Lu cells after 24 hrs by MTS assay; type: functional, cell-based; procedure, shortened: as §4
UACC-903 [8] = assay: Induction of apoptosis in human UACC-903 cells assessed as early apoptotic cells at 5 uM after 24 hrs using annexin-V-PE/7-AAD double staining by flow cytometry; type: functional; procedure, shortened: as §1
[9] = Cytotoxicity against human SK-MEL-37 cells after 24 hrs by MTS assay; type: functional, cell-based; procedure, shortened: as §4
SK-MEL-37 (Homo sapiens) [10] = assay: Cytotoxicity against human SK-MEL-37 cells assessed as decrease in cell viability after 72 hrs by MTS assay
UACC-903 [11] = assay: Induction of apoptosis in human UACC-903 cells assessed as viable cells at 5 uM after 24 hrs using annexin-V-PE/7-AAD double staining by flow cytometry; type: functional; details: UACC-903, 24 h, read-out: Activity; procedure, shortened: as §1
[12] = Cytotoxicity against human SK-MEL-37 cells after 72 hrs by MTS assay; type: functional, cell-based; procedure, shortened: as §4
UACC-903 [13] = assay: Induction of apoptosis in human UACC-903 cells assessed as non-viable cells at 25 uM after 24 hrs using annexin-V-PE/7-AAD double staining by flow cytometry; type: functional; procedure, shortened: as §1
UACC-903 [14] = assay: Induction of apoptosis in human UACC-903 cells assessed as early apoptotic cells at 1 uM after 24 hrs using annexin-V-PE/7-AAD double staining by flow cytometry; type: functional; procedure, shortened: as §1
UACC-903 [15] = assay: Induction of apoptosis in human UACC-903 cells assessed as viable cells at 25 uM after 24 hrs using annexin-V-PE/7-AAD double staining by flow cytometry; type: functional; details: UACC-903, 24 h, read-out: Activity; procedure, shortened: as §1
1205Lu [16] = assay: Cytotoxicity against human 1205 Lu cells assessed as decrease in cell viability after 24 hrs by MTS assay; type: functional, cell-based; procedure, shortened: as §4
[17] = Cytotoxicity against human A375-S2 cells after 72 hrs by MTS assay; type: functional, cell-based; details: A375-S2, 72 h; procedure, shortened: as §4
Mus musculus [18] = assay: Systemic toxicity in Swiss Webster mouse assessed as weight loss at 10 mg/kg, ip administered every day for 28 days; type: organism-based; set-up: dose 10 mg/kg, route intraperitoneal; details: in vivo, 672 h; procedure, shortened: as §3
Mus musculus [19] = assay: Systemic toxicity in athymic Harlan Sprague-Dawley nude mouse xenografted with human UACC-903 cells assessed as reduction in body weight at 8.5 to 10 mg/kg, ip administered thrice a week for 24 days; type: organism-based; set-up: dose 8.5-10 mg/kg, route intraperitoneal; details: in vivo, 576 h; procedure, shortened: as §2
UACC-903 [20] = assay: Cytotoxicity against human UACC-903 cells assessed as decrease in cell viability after 72 hrs by MTS assay; type: functional, cell-based; procedure, shortened: as §4
Mus musculus [21] = assay: Systemic toxicity in Swiss Webster mouse assessed as mortality at 10 mg/kg, ip administered every day for 28 days; type: organism-based; set-up: dose 10 mg/kg, route intraperitoneal; details: in vivo, 672 h; procedure, shortened: as §3
1205Lu [22] = assay: Cytotoxicity against human 1205 Lu cells assessed as decrease in cell viability after 72 hrs by MTS assay; type: functional, cell-based; procedure, shortened: as §4
A375-S2 [23] = assay: Cytotoxicity against human A375-S2 cells assessed as decrease in cell viability after 72 hrs by MTS assay; type: functional, cell-based; procedure, shortened: as §4
A375-S2 [24] = assay: Cytotoxicity against human A375-S2 cells assessed as decrease in cell viability after 24 hrs by MTS assay; type: functional, cell-based; procedure, shortened: as §4
UACC-903 [25] = assay: Cytotoxicity against human UACC-903 cells assessed as decrease in cell viability after 24 hrs by MTS assay; type: functional, cell-based; procedure, shortened: as §4
UACC-903 [26] = assay: Induction of apoptosis in human UACC-903 cells assessed as late apoptotic cells at 1 uM after 24 hrs using annexin-V-PE/7-AAD double staining by flow cytometry; type: functional; procedure, shortened: as §1
UACC-903 [27] = assay: Cytotoxicity against human UACC-903 cells after 72 hrs by MTS assay; type: functional, cell-based; details: UACC-903, 72 h; procedure, shortened: as §4
SK-MEL-37 (Homo sapiens) [28] = assay: Cytotoxicity against human SK-MEL-37 cells assessed as decrease in cell viability after 24 hrs by MTS assay
UACC-903 [29] = assay: Induction of apoptosis in human UACC-903 cells assessed as increase in apoptotic cells after 24 hrs using annexin-V-PE/7-AAD double staining by flow cytometry; type: functional, cell-based; procedure, shortened: as §1
UACC-903 [30] = assay: Induction of apoptosis in human UACC-903 cells assessed as non-viable cells at 5 uM after 24 hrs using annexin-V-PE/7-AAD double staining by flow cytometry; type: functional; procedure, shortened: as §1
[31] = Cytotoxicity against human A375-S2 cells after 24 hrs by MTS assay; type: functional, cell-based; details: A375-S2, 24 h; procedure, shortened: as §4
UACC-903 [32] = assay: Induction of apoptosis in human UACC-903 cells assessed as early apoptotic cells at 25 uM after 24 hrs using annexin-V-PE/7-AAD double staining by flow cytometry; type: functional; procedure, shortened: as §1
UACC-903 [33] = assay: Induction of apoptosis in human UACC-903 cells assessed as viable cells at 1 uM after 24 hrs using annexin-V-PE/7-AAD double staining by flow cytometry; type: functional; details: UACC-903, 24 h, read-out: Activity; procedure, shortened: as §1
[34] = Cytotoxicity against human 1205 Lu cells after 72 hrs by MTS assay; type: functional, cell-based; procedure, shortened: as §4

O=C1c2cccc3cccc(c23)C(=O)N1CCCCCCN=C=S
Activity (UACC-903 [1]): 28.7% | Activity (UACC-903 [2]): 2.99% | Activity (UACC-903 [3]): 8.56% | growth inhibition (GI) (UACC-903 [4]): 50% | Activity (Mus musculus [5]): Toxic | IC50 (UACC-903 [6]): 9.02 µM | IC50 [7]: 11.5 µM | Activity (UACC-903 [8]): 49.6% | IC50 [9]: 3.07 µM | Activity (SK-MEL-37 (Homo sapiens) [10]): Dose-dependent effect | viability at 5 µM (UACC-903 [11]): 19.6% | IC50 [12]: 1.67 µM | Activity (UACC-903 [13]): 1.15% | Activity (UACC-903 [14]): 12.9% | viability at 25 µM (UACC-903 [15]): 18.7% | Activity (1205Lu [16]): Dose-dependent effect | IC50 [17]: 3.54 µM | Activity (Mus musculus [18]): Non-toxic | Activity (Mus musculus [19]): Non-toxic | Activity (UACC-903 [20]): Dose-dependent effect | Activity (Mus musculus [21]): Non-toxic | Activity (1205Lu [22]): Dose-dependent effect | Activity (A375-S2 [23]): Dose-dependent effect | Activity (A375-S2 [24]): Dose-dependent effect | Activity (UACC-903 [25]): Dose-dependent effect | Activity (UACC-903 [26]): 6.25% | IC50 (UACC-903 [27]): 7.6 µM | Activity (SK-MEL-37 (Homo sapiens) [28]): Dose-dependent effect | Activity (UACC-903 [29]): Dose-dependent effect | Activity (UACC-903 [30]): 2.11% | IC50 [31]: 5.07 µM | Activity (UACC-903 [32]): 71.6% | viability at 1 µM (UACC-903 [33]): 77.8% | IC50 [34]: 5.25 µM
